In ChEMBL document CHEMBL3272012, “5-(Tetradecyloxy)-2-furancarboxylic acid and related hypolipidemic fatty acid-like alkyloxyarylcarboxylic acids” (J Med Chem, 1977):
Each block holds one compound with its values, some of them ahead of it.

Experiments:
Rattus norvegicus [1] = experiment: Hypolipidemic activity in Wistar rat assessed as reduction in plasma cholesterol level at 558 umol/kg/day administered through diet for 10 days; type: functional; settings: 240 h
Method in brief: (§1)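 Young male Wistar rats (initial weight 170-190 g), groups of six, fed compound mixed into Purina Lab Chow ad libitum for 4 or 10 days; daily dose calculated from food consumption and body weight. Bled by cardiac puncture; plasma cholesterol and triglycerides by automated procedures; percent reduction versus simultaneous untreated controls, Student's t test.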

Rattus norvegicus [2] = experiment: Hypolipidemic activity in Wistar rat assessed as reduction in plasma cholesterol level at 179 umol/kg/day administered through diet for 10 days; type: functional; settings: 240 h
Method in brief: (§2)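 Young male Wistar rats, 170-190 g at start, in groups of six, given compound mixed into Purina Lab Chow ad libitum for 4 or 10 days as stated. Daily dose was calculated from food consumption and body weight. Plasma was taken by cardiac puncture at the end and cholesterol measured by automated procedure. Results are % reduction versus a concurrent untreated control group, with Student's t test.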

Rattus norvegicus [3] = experiment: Increase in liver weight in Wistar rat at 1498 umol/kg/day administered through diet for 10 days; type: ADME, organism-based; settings: in vivo, po, 240 h
Rattus norvegicus [4] = experiment: Increase in cholesterol level in Wistar rat liver at 558 umol/kg/day administered through diet for 10 days; type: ADME, organism-based; settings: in vivo, po, 240 h
Method in brief: (§3)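 Male Wistar rats (170-190 g), six per group, given compound by admixture to lab chow ad libitum for 4 or 10 days, dose derived from food intake. Liver cholesterol determined by automated procedure, expressed as mg/g wet tissue, compared with an untreated control group by Student's t test.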

Rattus norvegicus [5] = experiment: Increase in cholesterol level in Wistar rat liver at 179 umol/kg/day administered through diet for 10 days; type: ADME, organism-based; settings: in vivo, po, 240 h; method in brief: as §3
Rattus norvegicus [6] = experiment: Increase in cholesterol level in Wistar rat liver at 1498 umol/kg/day administered through diet for 10 days; type: ADME, organism-based; settings: in vivo, po, 240 h
Rattus norvegicus [7] = experiment: Hypolipidemic activity in Wistar rat assessed as reduction in plasma triglyceride level at 179 umol/kg/day administered through diet for 10 days; type: functional; settings: 240 h; method in brief: as §1
Rattus norvegicus [8] = experiment: Hypolipidemic activity in Wistar rat assessed as reduction in plasma triglyceride level at 558 umol/kg/day administered through diet for 10 days; type: functional; settings: 240 h; method in brief: as §1
Rattus norvegicus [9] = experiment: Increase in liver weight in Wistar rat at 558 umol/kg/day administered through diet for 10 days; type: ADME, organism-based; settings: in vivo, po, 240 h
Method in brief: (§4)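 Male Wistar rats (170-190 g initial), groups of six, dosed via diet ad libitum for 4 or 10 days, daily dose from food consumption. Liver wet weight measured, expressed as g/100 g final body weight, compared with untreated controls run simultaneously.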

Rattus norvegicus [10] = experiment: Hypolipidemic activity in Wistar rat assessed as reduction in plasma cholesterol level at 1498 umol/kg/day administered through diet for 10 days; type: functional; settings: 240 h; method in brief: as §2
Rattus norvegicus [11] = experiment: Hypolipidemic activity in Wistar rat assessed as reduction in plasma triglyceride level at 1498 umol/kg/day administered through diet for 10 days; type: functional; settings: 240 h
Method in brief: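 Young male Wistar rats, 170-190 g initial weight, six per group, fed drug mixed thoroughly into Purina Lab Chow ad libitum for the stated days; daily dose calculated from food consumption and body weight. Bled by cardiac puncture at end; plasma cholesterol and triglycerides by automated procedures, expressed as percent reduction versus simultaneous untreated controls; Student's t test.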

Rattus norvegicus [12] = experiment: Hypolipidemic activity in Wistar rat assessed as reduction in plasma cholesterol level at 538 umol/kg/day administered through diet for 10 days; type: functional; settings: 240 h
Method in brief: (§5)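 Young male Wistar rats, 170-190 g initial weight, groups of six, given compound mixed thoroughly into Purina Lab Chow ad libitum for 4 or 10 days as stated. Daily dose calculated from food consumption and body weight. Bled by cardiac puncture at end of treatment; plasma cholesterol measured by automated procedure. Expressed as percent reduction versus simultaneous untreated control group; Student's t test.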

Rattus norvegicus [13] = experiment: Increase in liver weight in Wistar rat at 538 umol/kg/day administered through diet for 10 days; type: ADME, organism-based; settings: in vivo, po, 240 h
Rattus norvegicus [14] = experiment: Increase in cholesterol level in Wistar rat liver at 538 umol/kg/day administered through diet for 10 days; type: ADME, organism-based; settings: in vivo, po, 240 h
Rattus norvegicus [15] = experiment: Hypolipidemic activity in Wistar rat assessed as reduction in plasma triglyceride level at 538 umol/kg/day administered through diet for 10 days; type: functional; settings: 240 h
Rattus norvegicus [16] = experiment: Increase in cholesterol level in Wistar rat liver at 591 umol/kg/day administered through diet for 4 days; type: ADME, organism-based; settings: in vivo, po, 96 h
Rattus norvegicus [17] = experiment: Hypolipidemic activity in Wistar rat assessed as reduction in plasma cholesterol level at 591 umol/kg/day administered through diet for 4 days; type: functional; settings: 96 h; method in brief: as §1
Rattus norvegicus [18] = experiment: Hypolipidemic activity in Wistar rat assessed as reduction in plasma triglyceride level at 591 umol/kg/day administered through diet for 4 days; type: functional; settings: 96 h
Rattus norvegicus [19] = experiment: Increase in liver weight in Wistar rat at 591 umol/kg/day administered through diet for 4 days; type: ADME, organism-based; settings: in vivo, po, 96 h
Rattus norvegicus [20] = experiment: Hypolipidemic activity in Wistar rat assessed as reduction in plasma triglyceride level at 401 umol/kg/day administered through diet for 4 days; type: functional; settings: 96 h; method in brief: as §1
Rattus norvegicus [21] = experiment: Increase in liver weight in Wistar rat at 401 umol/kg/day administered through diet for 4 days; type: ADME, organism-based; settings: in vivo, po, 96 h; method in brief: as §4
Rattus norvegicus [22] = experiment: Hypolipidemic activity in Wistar rat assessed as reduction in plasma cholesterol level at 401 umol/kg/day administered through diet for 4 days; type: functional; settings: 96 h; method in brief: as §2
Rattus norvegicus [23] = experiment: Increase in cholesterol level in Wistar rat liver at 401 umol/kg/day administered through diet for 4 days; type: ADME, organism-based; settings: in vivo, po, 96 h
Rattus norvegicus [24] = experiment: Hypolipidemic activity in Wistar rat assessed as reduction in plasma triglyceride level at 339 umol/kg/day administered through diet for 4 days; type: functional; settings: 96 h
Method in brief: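 Young male Wistar rats (170-190 g initial weight), groups of six, were fed compound mixed into lab chow ad libitum for 4 or 10 days alongside an untreated control group. Daily dose was calculated from food consumption and body weight. Rats were bled by cardiac puncture, and plasma triglyceride was measured by automated procedure. Results are expressed as percent reduction from simultaneous controls, with Student's t test.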

Rattus norvegicus [25] = experiment: Increase in liver weight in Wistar rat at 339 umol/kg/day administered through diet for 4 days; type: ADME, organism-based; settings: in vivo, po, 96 h
Rattus norvegicus [26] = experiment: Hypolipidemic activity in Wistar rat assessed as reduction in plasma cholesterol level at 339 umol/kg/day administered through diet for 4 days; type: functional; settings: 96 h; method in brief: as §2
Rattus norvegicus [27] = experiment: Increase in cholesterol level in Wistar rat liver at 339 umol/kg/day administered through diet for 4 days; type: ADME, organism-based; settings: in vivo, po, 96 h
Rattus norvegicus [28] = experiment: Increase in liver weight in Wistar rat at 640 umol/kg/day administered through diet for 10 days; type: ADME, organism-based; settings: in vivo, po, 240 h
Rattus norvegicus [29] = experiment: Hypolipidemic activity in Wistar rat assessed as reduction in plasma cholesterol level at 640 umol/kg/day administered through diet for 10 days; type: functional; settings: 240 h; method in brief: as §1
Rattus norvegicus [30] = experiment: Increase in cholesterol level in Wistar rat liver at 640 umol/kg/day administered through diet for 10 days; type: ADME, organism-based; settings: in vivo, po, 240 h
Rattus norvegicus [31] = experiment: Hypolipidemic activity in Wistar rat assessed as reduction in plasma triglyceride level at 640 umol/kg/day administered through diet for 10 days; type: functional; settings: 240 h
Rattus norvegicus [32] = experiment: Increase in liver weight in Wistar rat at 385 umol/kg/day administered through diet for 4 days; type: ADME, organism-based; settings: in vivo, po, 96 h
Rattus norvegicus [33] = experiment: Increase in cholesterol level in Wistar rat liver at 385 umol/kg/day administered through diet for 4 days; type: ADME, organism-based; settings: in vivo, po, 96 h
Rattus norvegicus [34] = experiment: Hypolipidemic activity in Wistar rat assessed as reduction in plasma triglyceride level at 385 umol/kg/day administered through diet for 4 days; type: functional; settings: 96 h
Method in brief: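 Young male Wistar rats (170-190 g initial weight), groups of six, fed test compound mixed into Purina Lab Chow ad libitum; daily dose calculated from food consumption and body weight. Bled by cardiac puncture at end of treatment; plasma triglycerides measured by automated procedure. Results given as percent reduction versus a simultaneous untreated control group, with significance by Student's t test.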

Rattus norvegicus [35] = experiment: Hypolipidemic activity in Wistar rat assessed as reduction in plasma cholesterol level at 385 umol/kg/day administered through diet for 4 days; type: functional; settings: 96 h; method in brief: as §2
Rattus norvegicus [36] = experiment: Hypolipidemic activity in Wistar rat assessed as reduction in plasma cholesterol level at 509 umol/kg/day administered through diet for 4 days; type: functional; settings: 96 h; method in brief: as §5
Rattus norvegicus [37] = experiment: Increase in cholesterol level in Wistar rat liver at 509 umol/kg/day administered through diet for 4 days; type: ADME, organism-based; settings: in vivo, po, 96 h
Rattus norvegicus [38] = experiment: Hypolipidemic activity in Wistar rat assessed as reduction in plasma triglyceride level at 509 umol/kg/day administered through diet for 4 days; type: functional; settings: 96 h
Rattus norvegicus [39] = experiment: Increase in liver weight in Wistar rat at 509 umol/kg/day administered through diet for 4 days; type: ADME, organism-based; settings: in vivo, po, 96 h

Structure (SMILES): CCCCCCCCOc1ccc(C(=O)O)cc1
Activity (Rattus norvegicus [16]): 12% | inhibition in vivo at 591 µmol/kg (Rattus norvegicus [17]): 8% | inhibition in vivo at 591 µmol/kg (Rattus norvegicus [18]): 35% | Activity (Rattus norvegicus [19]): 0%

Structure (SMILES): CCCCCCCCCCCCCCOc1ccc(CCC(=O)OC)cc1
inhibition in vivo at 401 µmol/kg (Rattus norvegicus [20]): 73% | Activity (Rattus norvegicus [21]): 17% | inhibition in vivo at 401 µmol/kg (Rattus norvegicus [22]): 41% | Activity (Rattus norvegicus [23]): 15%

Structure (SMILES): CCCCCCCCCCCCCCCCOc1ccc(C(=O)CC(=O)OC)cc1
inhibition in vivo at 339 µmol/kg (Rattus norvegicus [24]): 57% | Activity (Rattus norvegicus [25]): 18% | inhibition in vivo at 339 µmol/kg (Rattus norvegicus [26]): 32% | Activity (Rattus norvegicus [27]): 2%

Structure (SMILES): CCCCCCCCCCCCCCOc1ccc(COC(=O)OCC)cc1
Activity (Rattus norvegicus [32]): 11% | Activity (Rattus norvegicus [33]): 12% | inhibition in vivo at 385 µmol/kg (Rattus norvegicus [34]): 70% | inhibition in vivo at 385 µmol/kg (Rattus norvegicus [35]): 38%

Structure (SMILES): CCCCCCCCCCCCCCOc1ccc(C)cc1
inhibition in vivo at 509 µmol/kg (Rattus norvegicus [36]): 0% | Activity (Rattus norvegicus [37]): 0% | inhibition in vivo at 509 µmol/kg (Rattus norvegicus [38]): 30% | Activity (Rattus norvegicus [39]): 10%

The next lines start with results.

Activity (Rattus norvegicus [3]): 38% | Activity (Rattus norvegicus [4]): 215% | Activity (Rattus norvegicus [5]): 79% | Activity (Rattus norvegicus [6]): 323% | Activity (Rattus norvegicus [9]): 29%
Structure (SMILES): CCCCCCCCCCCCc1ccc(C(=O)O)cc1
inhibition in vivo at 558 µmol/kg (Rattus norvegicus [1]): 48% | inhibition in vivo at 179 µmol/kg (Rattus norvegicus [2]): 34% | inhibition in vivo at 179 µmol/kg (Rattus norvegicus [7]): 62% | inhibition in vivo at 558 µmol/kg (Rattus norvegicus [8]): 78% | inhibition in vivo at 1498 µmol/kg (Rattus norvegicus [10]): 55% | inhibition in vivo at 1498 µmol/kg (Rattus norvegicus [11]): 74%

Activity (Rattus norvegicus [13]): 11% | Activity (Rattus norvegicus [14]): 11%
Structure (SMILES): CCCCCCCCc1ccc(C(=O)O)cc1
inhibition in vivo at 538 µmol/kg (Rattus norvegicus [12]): 6% | inhibition in vivo at 538 µmol/kg (Rattus norvegicus [15]): 21%

Activity (Rattus norvegicus [28]): 18% | Activity (Rattus norvegicus [30]): 43%
Structure (SMILES): CCCCCCCCCCc1ccc(C(=O)O)cc1
inhibition in vivo at 640 µmol/kg (Rattus norvegicus [29]): 32% | inhibition in vivo at 640 µmol/kg (Rattus norvegicus [31]): 63%
